Data from ChEMBL document CHEMBL3098020, “Synthesis and biological evaluation of novel 2-amino-3-aroyl-4-neopentyl-5-substituted thiophene derivatives as allosteric enhancers of the A₁ adenosine receptor” (Bioorg Med Chem, 2014).

Legend:
[1] = target: T1, Adenosine receptor A1 (Homo sapiens) (UniProt P30542); test: Potentiation of CCPA-induced displacement of [3H]-DPCPX from human adenosine A1 receptor expressed in CHO cell membranes at 10 uM after 90 mins relative to CCPA-treated control
T1 sequence (whole entry): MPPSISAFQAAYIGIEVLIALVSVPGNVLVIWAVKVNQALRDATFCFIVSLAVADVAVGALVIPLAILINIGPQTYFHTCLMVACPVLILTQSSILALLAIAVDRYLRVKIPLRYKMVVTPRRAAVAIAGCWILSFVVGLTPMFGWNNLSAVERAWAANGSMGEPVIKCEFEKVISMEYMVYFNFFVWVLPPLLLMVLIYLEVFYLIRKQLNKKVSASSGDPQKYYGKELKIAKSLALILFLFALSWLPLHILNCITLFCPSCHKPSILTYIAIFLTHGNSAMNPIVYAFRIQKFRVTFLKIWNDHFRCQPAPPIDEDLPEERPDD
Procedure, shortened: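 CCPA (0.01 nM–1 µM) competition against [³H]DPCPX in hA1-CHO membranes, with or without compound at 10 µM. Nonspecific binding defined with 1 µM DPCPX. Ki calculated from IC50 by the Cheng-Prusoff equation; CCPA Ki shift given as fold change; three experiments.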

[2] = target: T1, Adenosine receptor A1 (Homo sapiens); test: Potentiation of [3H]CCPA binding to human adenosine A1 receptor expressed in CHO cell membranes at 10 uM after 90 mins relative to [3H]CCPA-treated control
[3] = target: T2, Adenosine receptor A3 (Homo sapiens) (UniProt P0DMS8); test: Displacement of [3H]-MRE-3008-F20 from human adenosine A3 receptor expressed in CHO cell membranes at 10 uM by scintillation counting analysis relative to control
T2 sequence (whole entry): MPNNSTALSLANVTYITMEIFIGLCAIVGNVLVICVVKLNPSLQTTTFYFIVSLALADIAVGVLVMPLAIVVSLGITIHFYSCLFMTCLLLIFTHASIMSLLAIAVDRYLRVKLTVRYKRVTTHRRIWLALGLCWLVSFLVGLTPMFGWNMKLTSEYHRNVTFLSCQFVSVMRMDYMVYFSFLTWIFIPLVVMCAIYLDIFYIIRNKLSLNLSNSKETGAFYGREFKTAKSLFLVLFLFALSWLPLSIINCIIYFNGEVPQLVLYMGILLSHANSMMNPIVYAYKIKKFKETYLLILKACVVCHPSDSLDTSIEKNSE
Procedure, shortened: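 A3-expressing CHO membranes in 50 mM Tris-HCl, 10 mM MgCl₂, 1 mM EDTA pH 7.4 with 2 nM [³H]MRE-3008-F20. Incubated 120 min at 4 °C. Compound 10 µM in 1% DMSO final. Filtration and scintillation counting; percent inhibition of specific binding.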

[4] = target: Adenosine receptor A2a (Homo sapiens) (UniProt P29274); test: Displacement of [3H]-ZM241385 from human adenosine A2A receptor expressed in CHO cell membranes at 10 uM by scintillation counting analysis relative to control
Procedure, shortened: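 A2A-expressing CHO membranes, pretreated with adenosine deaminase, in 50 mM Tris-HCl, 10 mM MgCl₂ pH 7.4 with 1 nM [³H]ZM 241385. Incubated 60 min at 4 °C. Compound 10 µM in 1% DMSO final. Filtration and scintillation counting; percent inhibition of specific binding.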

[5] = target: T1, Adenosine receptor A1 (Homo sapiens); test: Displacement of [3H]-DPCPX from human adenosine A1 receptor expressed in CHO cell membranes at 10 uM by scintillation counting analysis relative to control
Procedure, shortened: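 hA1-CHO membranes, pretreated with adenosine deaminase, in 50 mM Tris-HCl pH 7.4 with 1 nM [³H]DPCPX. Incubated 120 min at 25 °C. Compound 10 µM added from 100-fold DMSO stock, 1% DMSO final. Bound ligand collected on glass-fibre filters and counted by scintillation; percent inhibition of specific binding.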

[6] = target: T1, Adenosine receptor A1 (Homo sapiens); test: Allosteric enhancement of human adenosine A1 receptor expressed in CHO cells assessed as inhibition of forskolin-stimulated cAMP production at 100 nM preincubated for 10 mins followed by forskolin challenge measured after 5 mins by scintillation counting analysis in presence of CCPA relative to control; assay type: functional, cell-based
Procedure, shortened: (§1)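 hA1-CHO cells (10⁶ cells/mL) in phosphate buffer with adenosine deaminase 1.0 IU/mL and Ro 20-1724 0.5 mM, preincubated 10 min at 37 °C. Compound added for 10 min, alone or at 100 nM with CCPA 1 pM. Forskolin 1 µM added for 5 min, stopped with cold 6% TCA. cAMP measured by [³H]-cAMP competition protein-binding assay; percent inhibition versus control; three experiments.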

[7] = target: T1, Adenosine receptor A1 (Homo sapiens); test: Allosteric enhancement of human adenosine A1 receptor expressed in CHO cells assessed as inhibition of forskolin-stimulated cAMP production at 10 uM preincubated for 10 mins followed by forskolin challenge measured after 5 mins by scintillation counting analysis relative to control; assay type: functional, cell-based; procedure, shortened: as §1

Chain of Adenosine receptor A2a (Homo sapiens) (P29274 whole entry): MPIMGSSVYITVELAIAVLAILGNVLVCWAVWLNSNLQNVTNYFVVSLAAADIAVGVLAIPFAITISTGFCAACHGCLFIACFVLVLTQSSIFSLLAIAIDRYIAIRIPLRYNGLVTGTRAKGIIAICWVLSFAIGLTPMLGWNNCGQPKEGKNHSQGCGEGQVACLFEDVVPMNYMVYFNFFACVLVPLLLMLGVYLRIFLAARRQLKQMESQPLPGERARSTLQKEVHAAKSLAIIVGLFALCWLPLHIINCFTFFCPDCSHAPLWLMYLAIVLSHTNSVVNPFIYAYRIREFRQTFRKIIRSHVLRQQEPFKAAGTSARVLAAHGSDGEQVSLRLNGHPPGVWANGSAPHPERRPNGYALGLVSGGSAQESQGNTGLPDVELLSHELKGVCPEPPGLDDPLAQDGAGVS

Row | Compound | fold change (FC) [1] | fold change (FC) [2] | inhibition [3] | inhibition [4] | inhibition [5] | inhibition [6] | inhibition [7]
1 | CC(C)c1ccc(-c2sc(N)c(C(=O)c3ccc(Cl)cc3)c2CC(C)(C)C)cc1 | 4.1 | 5.6 | 1% | 1% | 1% | 58% | 56%
2 | Cc1c(-c2ccccc2)sc(N)c1C(=O)c1ccc(Cl)cc1 | 1.5 | 1.5 | 1% | 8% | 1% | 20% | 18%
3 | CC(C)(C)Cc1c(-c2cn[nH]c2)sc(N)c1C(=O)c1ccc(Cl)cc1 | 1.7 | 2.5 | 1% | 1% | 1% | 31% | 27%
4 | CC(C)(C)Cc1csc(N)c1C(=O)c1cccc(Cl)c1 | 1.5 | 4.3 | 8% | 1% | 2% | 42% | 45%
5 | CC(C)(C)Cc1c(-c2c(F)cccc2F)sc(N)c1C(=O)c1ccc(Cl)cc1 | 2.4 | 4.2 | 1% | 2% | 1% | 46% | 45%
6 | COc1ccc(-c2sc(N)c(C(=O)c3ccc(C)cc3)c2CC(C)(C)C)cc1 | 5.4 | 7.4 | 5% | 3% | 1% | 60% | 64%
7 | CC(C)(C)Cc1c(-c2ccccc2)sc(N)c1C(=O)c1ccc(Cl)cc1Cl | 4.4 | 6.8 | 1% | 1% | 1% | 55% | 52%
8 | CC(C)(C)Cc1c(-c2ccccc2)sc(N)c1C(=O)c1cccc(C(F)(F)F)c1 | 3.6 | 4 | 1% | 1% | 1% | 39% | 38%
9 | CC(C)(C)Cc1csc(N)c1C(=O)c1ccc(Cl)cc1 | 1.6 | 3.9 | 5% | 6% | 1% | 37% | 35%
10 | COc1ccccc1-c1sc(N)c(C(=O)c2ccc(Cl)cc2)c1CC(C)(C)C | 1.9 | 2.5 | 1% | 1% | 1% | 29% | 27%
11 | COc1cccc(-c2sc(N)c(C(=O)c3ccc(Cl)cc3)c2CC(C)(C)C)c1 | 5.8 | 6.3 | 1% | 2% | 1% | 57% | 55%
12 | CC(C)(C)Cc1c(-c2ccccc2)sc(N)c1C(=O)c1ccc(Cl)cc1 | 4.8 | 6.9 | 1% | 1% | 1% | 53% | 51%
13 | CC(C)(C)Cc1c(-c2ccco2)sc(N)c1C(=O)c1ccc(Cl)cc1 | 3.5 | 5.1 | 1% | 1% | 1% | 47% | 49%
14 | Cc1ccc(C(=O)c2c(N)sc(Br)c2CC(C)(C)C)cc1 | 4.3 | 6.4 | 1% | 1% | 1% | 63% | 61%
15 | CC(C)(C)Cc1c(-c2ccsc2)sc(N)c1C(=O)c1ccc(Cl)cc1 | 4.7 | 6.4 | 4% | 1% | 2% | 67% | 62%
16 | Cc1ccc(C(=O)c2c(N)sc(-c3ccccc3)c2CC(C)(C)C)cc1 | 5 | 6.7 | 1% | 6% | 1% | 61% | 62%
17 | CC(C)(C)Cc1csc(N)c1C(=O)c1ccc(Cl)c(Cl)c1 | 2 | 4.1 | 10% | 1% | 1% | 41% | 43%
18 | CC(C)(C)Cc1c(-c2ccccc2)sc(N)c1C(=O)c1ccccc1Cl | 3.9 | 5.4 | 1% | 1% | 1% | 41% | 38%
19 | Cc1cccc(-c2sc(N)c(C(=O)c3ccc(Cl)cc3)c2CC(C)(C)C)c1 | 4.1 | 4.7 | 1% | 1% | 1% | 51% | 47%
20 | COc1ccc(-c2sc(N)c(C(=O)c3ccc(Cl)c(Cl)c3)c2CC(C)(C)C)cc1 | 4.3 | 6 | 1% | 1% | 1% | 52% | 54%
21 | Cc1ccc(-c2sc(N)c(C(=O)c3ccc(Cl)cc3)c2CC(C)(C)C)cc1 | 6 | 6.4 | 1% | 1% | 1% | 58% | 57%
22 | CC(C)(C)Cc1c(-c2ccoc2)sc(N)c1C(=O)c1ccc(Cl)cc1 | 3.1 | 5.6 | 1% | 1% | 1% | 56% | 55%
23 | Nc1sc(-c2ccccc2)c(-c2ccccc2)c1C(=O)c1ccc(Cl)cc1 | 1.7 | 2.1 | 1% | 6% | 1% | 26% | 24%
24 | CC(C)(C)Cc1c(Br)sc(N)c1C(=O)c1ccc(Cl)cc1 | 4.5 | 6.8 | 1% | 2% | 1% | 50% | 48%
25 | COc1ccc(-c2sc(N)c(C(=O)c3ccc(Cl)cc3)c2CC(C)(C)C)cc1 | 4.3 | 6.1 | 2% | 1% | 1% | 43% | 44%
26 | CC(C)(C)c1csc(N)c1C(=O)c1ccc(Cl)cc1 | 1.6 | 1.3 | 1% | 1% | 1% | 18% | 11%
27 | CC(C)(C)Cc1csc(N)c1C(=O)c1cccc(C(F)(F)F)c1 | 1.7 | 2.6 | 1% | 1% | 1% | 30% | 28%
28 | Cc1sc(N)c(C(=O)c2cccc(C(F)(F)F)c2)c1C | 1.5 | 1.3 | – | 1% | 1% | – | –
